Reference: ChEMBL document CHEMBL1125672, “2-acetylpyridine thiosemicarbazones. 13. Derivatives with antifilarial activity” (1991)

What follows are molecules tested on Acanthocheilonema viteae (assay: anti-filarial Activity was measured against Acanthocheilonema viteae in jirds at 100 mg/kg/day(5 days) dose).
Assay type: functional
Outline: (§1)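 Jirds with established B. pahangi or A. viteae infections were given drug once daily for 5 days by subcutaneous injection, at the maximum tolerated dose and, where supply allowed, graded lower doses. Tolerance was first checked in noninfected jirds with a single 200 mg/kg oral or subcutaneous dose, watching 72 h for excessive weight loss or death. Macrofilarial suppression was the read-out.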

Row | Structure (SMILES) | Suppression [%]
1 | C/C(=N\N=C(/S)Nc1ccc(C)cc1N)c1ccccn1 | 72
2 | C/C(=N\N=C(/S)Nc1c(N)c2ccccc2c2ccccc12)c1ccccn1 | 23
3 | C/C(=N\N=C(/S)Nc1cc2ccccc2cc1N)c1ccccn1 | 37
4 | C/C(=N\N=C(/S)Nc1cccc(N)c1)c1ccccn1 | 43
5 | C/C(=N\N=C(/S)Nc1ccc(N)cc1)c1ccccn1 | 34
6 | C/C(=N\N=C(/S)Nc1cccc(N)n1)c1ccccn1 | 14
7 | C/C(=N\N=C(/S)Nc1ccccc1N)c1ccccc1 | 9
8 | C/C(=N\N=C(/S)N1CCN(c2ccc(Cl)cc2)CC1)c1ccccn1 | 85
9 | C/C(=N\NC(S)=Nc1ccccc1N)c1ccccn1.Cl.Cl | 100

Each molecule was assayed on Acanthocheilonema viteae (assay: anti-filarial Activity was measured against Acanthocheilonema viteae in jirds at 12.5 mg/kg/day(5 days) dose).
Assay type: functional
Outline: as §1

Row | Structure (SMILES) | Suppression [%]
10 | C/C(=N\N=C(/S)NCCN)c1ccccn1 | -40
11 | C/C(=N\N=C(/S)N1CCCCC1)c1ccccn1 | 14
12 | C/C(=N\NC(N)=S)c1ccccn1 | 42
13 | C/C(=N\NC(=S)N1CCCC1)c1ccccn1 | 31
14 | C/C(=N\NC(S)=Nc1ccccc1N)c1ccccn1.Cl.Cl | 36

These molecules were tested on Acanthocheilonema viteae (assay: anti-filarial Activity was measured against Acanthocheilonema viteae in jirds at 200 mg/kg/day(5 days) dose).
Assay type: functional
Outline: as §1

Row | Structure (SMILES) | Suppression [%]
15 | C/C(=N\N=C(/S)Nc1ccc(N)cc1)c1ccccn1 | 25
16 | C/C(=N\N=C(/S)Nc1ccccc1N)c1ccccc1 | 19

What follows are molecules tested on Acanthocheilonema viteae (assay: anti-filarial Activity was measured against Acanthocheilonema viteae in jirds at 25 mg/kg/day(5 days) dose).
Assay type: functional
Outline: as §1

Row | Structure (SMILES) | Suppression [%]
17 | C/C(=N\N=C(/S)Nc1ccc(C)cc1N)c1ccccn1 | 44
18 | C/C(=N\N=C(/S)NCCN)c1ccccn1 | 72
19 | C/C(=N\N=C(/S)Nc1ccc(N)cc1)c1ccccn1 | 9
20 | C/C(=N\NC(=S)Nc1ccccc1)c1ccccn1 | 44
21 | C/C(=N\N=C(/S)Nc1ccccc1N)c1ccccc1 | 15
22 | C/C(=N\NC(S)=Nc1ccccc1N)c1ccccn1.Cl.Cl | 100

Each molecule was assayed on Acanthocheilonema viteae (assay: anti-filarial Activity was measured against Acanthocheilonema viteae in jirds at 50 mg/kg/day(5 days) dose).
Assay type: functional
Outline: as §1

Row | Structure (SMILES) | Suppression [%]
23 | C/C(=N\N=C(/S)Nc1ccc(C)cc1N)c1ccccn1 | 75
24 | C/C(=N\N=C(/S)Nc1c(N)c2ccccc2c2ccccc12)c1ccccn1 | 23
25 | C/C(=N\N=C(/S)Nc1cc2ccccc2cc1N)c1ccccn1 | 4
26 | C/C(=N\NC(=S)Nc1ccccc1)c1ccccn1 | 25
27 | C/C(=N\N=C(/S)Nc1cccc(N)n1)c1ccccn1 | 14
28 | C/C(=N\N=C(/S)N1CCCCCCCC1)c1ccccn1 | 74
29 | C/C(=N\NC(S)=Nc1ccccc1N)c1ccccn1.Cl.Cl | 100

What follows are molecules tested on Acanthocheilonema viteae (assay: anti-filarial Activity was measured against Acanthocheilonema viteae in jirds at 6.25 mg/kg/day(5 days) dose).
Assay type: functional
Outline: as §1

Row | Structure (SMILES) | Suppression [%]
30 | C/C(=N\NC(=S)N1CCN(c2ccccn2)CC1)c1ccccn1 | 100
31 | C/C(=N\N=C(/S)N1CCCCC1)c1ccccn1 | 25

These molecules were tested on Acanthocheilonema viteae (assay: anti-filarial Activity was measured against Acanthocheilonema viteae in jirds at 75 mg/kg/day(5 days) dose).
Assay type: functional
Outline: as §1

Row | Structure (SMILES) | Suppression [%]
32 | C/C(=N\N=C(/S)Nc1ccc(C)cc1N)c1ccccn1 | 72

The molecules below were run on Brugia pahangi (assay: anti-filarial Activity was measured against Brugia pahangi in jirds at 1.56 mg/kg/day(5 days) dose).
Assay type: functional
Outline: as §1

Row | Structure (SMILES) | Suppression [%]
33 | C/C(=N\NC(N)=S)c1ccccn1 | 41
34 | C/C(=N\NC(=S)N1CCCC1)c1ccccn1 | 46

The molecules below were run on Brugia pahangi (assay: anti-filarial Activity was measured against Brugia pahangi in jirds at 100 mg/kg/day(5 days) dose).
Assay type: functional
Outline: as §1

Row | Structure (SMILES) | Suppression [%]
35 | C/C(=N\N=C(/S)Nc1ccc(C)cc1N)c1ccccn1 | 100
36 | C/C(=N\N=C(/S)Nc1c(N)c2ccccc2c2ccccc12)c1ccccn1 | 33
37 | C/C(=N\N=C(/S)Nc1cc2ccccc2cc1N)c1ccccn1 | 49
38 | C/C(=N\N=C(/S)Nc1cccc(N)c1)c1ccccn1 | 17
39 | C/C(=N\N=C(/S)Nc1ccc(N)cc1)c1ccccn1 | 39
40 | C/C(=N\N=C(/S)Nc1cccc(N)n1)c1ccccn1 | 55
41 | C/C(=N\N=C(/S)Nc1ccccc1N)c1ccccc1 | 15
42 | C/C(=N\N=C(/S)N1CCN(c2ccc(Cl)cc2)CC1)c1ccccn1 | 14
43 | C/C(=N\NC(S)=Nc1ccccc1N)c1ccccn1.Cl.Cl | 100

These molecules were tested on Brugia pahangi (assay: anti-filarial Activity was measured against Brugia pahangi in jirds at 100 mg/kg/day(5 days) dose;toxic).
Assay type: functional, organism-based
Outline: as §1

Row | Structure (SMILES) | Suppression
44 | C/C(=N\NC(N)=S)c1ccccn1 | Toxic

These molecules were tested on Brugia pahangi (assay: anti-filarial Activity was measured against Brugia pahangi in jirds at 12.5 mg/kg/day(5 days) dose).
Assay type: functional
Outline: as §1

Row | Structure (SMILES) | Suppression [%]
45 | C/C(=N\N=C(/S)NCCN)c1ccccn1 | -3
46 | C/C(=N\N=C(/S)N1CCCCC1)c1ccccn1 | 65
47 | C/C(=N\NC(N)=S)c1ccccn1 | 53
48 | C/C(=N\NC(=S)N1CCCC1)c1ccccn1 | 86
49 | C/C(=N\NC(S)=Nc1ccccc1N)c1ccccn1.Cl.Cl | 29

What follows are molecules tested on Brugia pahangi (assay: anti-filarial Activity was measured against Brugia pahangi in jirds at 200 mg/kg/day(5 days) dose).
Assay type: functional
Outline: as §1

Row | Structure (SMILES) | Suppression [%]
50 | C/C(=N\N=C(/S)Nc1ccc(N)cc1)c1ccccn1 | 60
51 | C/C(=N\N=C(/S)Nc1ccccc1N)c1ccccc1 | 71

Each molecule was assayed on Brugia pahangi (assay: anti-filarial Activity was measured against Brugia pahangi in jirds at 25 mg/kg/day(5 days) dose).
Assay type: functional
Outline: as §1

Row | Structure (SMILES) | Suppression [%]
52 | C/C(=N\N=C(/S)Nc1ccc(C)cc1N)c1ccccn1 | 29
53 | C/C(=N\N=C(/S)NCCN)c1ccccn1 | 26
54 | C/C(=N\N=C(/S)Nc1ccc(N)cc1)c1ccccn1 | 5
55 | C/C(=N\NC(=S)Nc1ccccc1)c1ccccn1 | 17
56 | C/C(=N\N=C(/S)Nc1ccccc1N)c1ccccc1 | 6
57 | C/C(=N\N=C(/S)N1CCN(c2ccc(Cl)cc2)CC1)c1ccccn1 | 6
58 | C/C(=N\NC(S)=Nc1ccccc1N)c1ccccn1.Cl.Cl | 100

Each molecule was assayed on Brugia pahangi (assay: anti-filarial Activity was measured against Brugia pahangi in jirds at 50 mg/kg/day(5 days) dose).
Assay type: functional
Outline: as §1

Row | Structure (SMILES) | Suppression [%]
59 | C/C(=N\N=C(/S)Nc1ccc(C)cc1N)c1ccccn1 | 100
60 | C/C(=N\N=C(/S)Nc1c(N)c2ccccc2c2ccccc12)c1ccccn1 | 5
61 | C/C(=N\NC(=S)Nc1ccccc1)c1ccccn1 | 97
62 | C/C(=N\N=C(/S)Nc1cccc(N)n1)c1ccccn1 | 5
63 | C/C(=N\N=C(/S)N1CCCCCCCC1)c1ccccn1 | 16
64 | C/C(=N\NC(S)=Nc1ccccc1N)c1ccccn1.Cl.Cl | 100

These molecules were tested on Brugia pahangi (assay: anti-filarial Activity was measured against Brugia pahangi in jirds at 6.25 mg/kg/day(5 days) dose).
Assay type: functional
Outline: as §1

Row | Structure (SMILES) | Suppression [%]
65 | C/C(=N\NC(=S)N1CCN(c2ccccn2)CC1)c1ccccn1 | -5
66 | C/C(=N\N=C(/S)N1CCCCC1)c1ccccn1 | 18

The molecules below were run on Brugia pahangi (assay: anti-filarial Activity was measured against Brugia pahangi in jirds at 75 mg/kg/day(5 days) dose).
Assay type: functional
Outline: as §1

Row | Structure (SMILES) | Suppression [%]
67 | C/C(=N\N=C(/S)Nc1ccc(C)cc1N)c1ccccn1 | 100

Each molecule was assayed on Acanthocheilonema viteae (assay: anti-filarial Activity was measured against Acanthocheilonema viteae in jirds at 1.56 mg/kg/day(5 days) dose).
Assay type: functional
Outline: as §1

Row | Structure (SMILES) | Suppression [%]
68 | C/C(=N\NC(=S)N1CCN(c2ccccn2)CC1)c1ccccn1 | 40
69 | C/C(=N\NC(N)=S)c1ccccn1 | 60
